In ChEMBL document CHEMBL5620402, “Development of submicromolar 17β-HSD10 inhibitors and their in vitro and in vivo evaluation” (Eur J Med Chem, 2023):
pIC50, pKi: −log10 of the molar value.

Assays:
[1] = Partition coefficient between Water and Octanol, logP of the compound by UHPLC-DAD-MS analysis; details: pH 7.4
[2] = molecular target: T1, 3-hydroxyacyl-CoA dehydrogenase type-2 (Homo sapiens, UniProt Q99714); test: Inhibition of recombinant 17beta-HSD10 (unknown origin) expressed in Escherichia coli BL21 (DE3) assessed as residual activity using acetoacetyl-CoA as substrate by SAAC method
T1 sequence (Q99714 whole entry): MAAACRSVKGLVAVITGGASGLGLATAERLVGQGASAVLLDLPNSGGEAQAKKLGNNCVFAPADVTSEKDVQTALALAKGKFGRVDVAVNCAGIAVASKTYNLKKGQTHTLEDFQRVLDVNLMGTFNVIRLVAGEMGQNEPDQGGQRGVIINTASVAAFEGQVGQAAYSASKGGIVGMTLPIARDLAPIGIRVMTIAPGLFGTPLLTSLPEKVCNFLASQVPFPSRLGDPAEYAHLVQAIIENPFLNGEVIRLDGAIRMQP
How it was run: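 Recombinant 17β-HSD10 from E. coli BL21(DE3), 0.15 μg, was mixed with 320 μmol/L NADH in 10 mM Tris-HCl pH 7.4 buffer (150 mM NaCl, 1 mM DTT, 0.001% Tween 20, 0.01% BSA). It was preincubated 5 min at 37 °C with inhibitor, then 320 μmol/L acetoacetyl-CoA was added. A340 was followed for 5 min. IC50 came from non-linear regression of ≥3 independent runs in triplicate; Ki was calculated from IC50 per Cer et al.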

[3] = molecular target: T2, 3-hydroxyacyl-CoA dehydrogenase type-2 (Homo sapiens) (UniProt Q99714); test: Binding affinity to 17beta-HSD10 (unknown origin) assessed as increase in denaturation temperature by differential scanning fluorimetry (DSF) assay; details: dose 25-50 µM
T2 sequence (whole entry): T1 sequence (Q99714 whole entry)
How it was run: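 Thermal shift assay with 1.43 μM 17β-HSD10 in 100 mM potassium phosphate pH 8.0 with SYPRO Orange (1:1000). Compounds were tested at 25 and 50 μmol/L. Fluorescence (Ex/Em 490/575) was recorded over 25–90 °C at 1 °C/min and Tm taken from melting curves. Triplicate; mean ± SD.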

[4] = Tmax in male albino Wistar rat plasma at 60 mg/kg, po measured upto 1440 mins by HPLC-MS analysis; format: ADME, organism-based
How it was run: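 Single oral gavage of a 16 mM solution (blunt needle via oesophagus into stomach) to male wild-type rats, in 10% NMP, 25% Kolliphor EL and 65% saline. Three animals were killed at each of 15 time points from 5 to 1440 min and exsanguinated. Plasma levels were measured by HPLC-MS. Non-compartmental analysis gave mean ± SE of three.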

[5] = molecular target: T2, 3-hydroxyacyl-CoA dehydrogenase type-2 (Homo sapiens); test: Inhibition of recombinant 17beta-HSD10 (unknown origin) expressed in Escherichia coli BL21 (DE3) assessed as residual activity at 10 uM using acetoacetyl-CoA as substrate by SAAC method relative to control
How it was run: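 Recombinant 17β-HSD10 from E. coli BL21(DE3), 0.15 μg, was mixed with 320 μmol/L NADH in Tris-HCl pH 7.4 assay buffer. It was preincubated 5 min at 37 °C with 1 or 10 μM inhibitor or vehicle, then 320 μmol/L acetoacetyl-CoA was added. A340 was followed for 5 min. Residual activity is % of control, triplicate mean ± SD, with t-test versus control.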

[6] = AUC (0 to 1440 mins) in male albino Wistar rat plasma at 60 mg/kg, po measured upto 1440 mins by HPLC-MS analysis; format: ADME, organism-based; details: in vivo, 24 h
How it was run: (§1)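 Oral gavage via blunt needle into the stomach of male wild-type rats. Dose was 60 mg/kg from a 16 mM solution in 10% NMP, 25% Kolliphor EL and 65% saline. Rats were sacrificed at 15 time-points from 5 to 1440 min, 3 per point. Plasma and brain were analysed by HPLC-MS with non-compartmental analysis; values are mean ± SE of three.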

[7] = Cmax in male albino Wistar rat plasma at 60 mg/kg, po measured upto 1440 mins by HPLC-MS analysis; format: ADME, organism-based
How it was run: as §1

SH-SY5Y = test: Cytotoxicity against human SH-SY5Y cells assessed as change in ATP level at 1 uM measured after 48 hrs by CellTiter-Glo assay; format: toxicity, cell-based
How it was run: (§2)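 HEK293 or SH-SY5Y cells in DMEM with 10% FBS, 2 mM glutamine and NEAA were seeded at 7,500 cells per well and grown 24 h. They were then exposed to 1 or 10 μM compound (final 1% DMSO) for 48 h. ATP was read by CellTiter-Glo luminescence after CellTox Green, normalised to 1% DMSO and 100 μM valinomycin controls. At least two experiments in tetraplicate.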

HEK293 = test: Cytotoxicity against human HEK293 cells assessed as change in ATP level at 10 uM measured after 48 hrs by CellTiter-Glo assay; format: toxicity, cell-based; details: hek293, 48 h
How it was run: as §2

[8] = molecular target: T3, Citrate synthase, mitochondrial (Sus scrofa) (UniProt P00889); test: Inhibition of pig brain mitochondrial citrate synthase assessed as activity at 50 uM by DTNB method (reference value: 100 + /- 5.5%); parameters: scale not given: the % may be the effect or the level left; details: Mitochondria
T3 sequence (whole entry): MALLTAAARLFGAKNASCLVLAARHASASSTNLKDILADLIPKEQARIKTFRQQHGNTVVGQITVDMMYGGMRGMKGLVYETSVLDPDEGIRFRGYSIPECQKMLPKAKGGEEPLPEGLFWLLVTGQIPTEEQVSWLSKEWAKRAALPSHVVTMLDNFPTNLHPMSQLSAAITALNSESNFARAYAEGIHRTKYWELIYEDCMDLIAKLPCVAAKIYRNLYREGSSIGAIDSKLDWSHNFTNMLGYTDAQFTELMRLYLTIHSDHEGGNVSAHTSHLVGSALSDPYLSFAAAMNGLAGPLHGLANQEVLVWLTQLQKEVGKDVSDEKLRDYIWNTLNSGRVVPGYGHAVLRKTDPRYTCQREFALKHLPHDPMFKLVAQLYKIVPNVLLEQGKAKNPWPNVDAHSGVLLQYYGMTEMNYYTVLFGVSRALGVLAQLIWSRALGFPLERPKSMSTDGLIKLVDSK

[9] = Permeability coefficient in male albino Wistar rat assessed as ratio of brain AUC to plasma AUC at 60 mg/kg, po measured upto 1440 mins by HPLC-MS analysis; format: ADME, organism-based
How it was run: as §1

Sus scrofa = species: Sus scrofa; test: Inhibition of pig brain mitochondrial Complex I assessed as rotenone-sensitive rate of the NADH oxidation by measuring activity by spectrophotometric ally method (reference value: 100 + /- 3.3%); parameters: scale not given: the % may be the effect or the level left; details: Mitochondria
How it was run: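 Sonicated pig brain mitochondria (1 mg/mL protein) were held in 25 mM KH2PO4, 5 mM MgCl2 pH 7.2 with 2 mM KCN. They were incubated with 50 μM drug for 30 min at 30 °C. The reaction was started with coenzyme Q10 and NADH (100 μM each), and A340 was read for 5 min. The rotenone (10 μM)-insensitive background was subtracted. At least three measurements.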

[10] = Tmax in male albino Wistar rat brain at 60 mg/kg, po measured upto 1440 mins by HPLC-MS analysis; format: ADME, organism-based
How it was run: as §1

[11] = Cmax in male albino Wistar rat brain at 60 mg/kg, po measured upto 1440 mins by HPLC-MS analysis; format: ADME, organism-based
How it was run: as §1

logP [1] | pIC50 [2] | pKi [2] | Activity [3] | Tmax [4] [min] | Activity [5] [%] | AUC [6] [pmol·min] | Cmax [7] [nM] | Activity [8] [%] | Kp at 24 h [9] | Tmax [10] [min] | Cmax [11] [nM] | Compound | Activity (SH-SY5Y) | Activity (HEK293) | Activity (Sus scrofa) [%]
1.19 | 6.51 | 6.64 | Dose-Dependent Effect | 25 | 17.5 | 212993 | 6.85 | 100 | 0.095 | 40 | 0.154 | O=C(Nc1ccc(O)c(Cl)c1)Nc1nc2ccc(C(=O)O)cc2s1 | Non-Toxic | Non-Toxic | 87.7
3.32 | 6.08 | 6.19 | – | – | 38.3 | – | – | 94.4 | – | – | – | NC(=O)c1ccc2nc(NC(=O)Nc3ccc(O)c(Cl)c3)sc2c1 | Non-Toxic | Non-Toxic | 25.2
4.28 | 6.24 | 6.36 | – | – | 13 | – | – | 92.7 | – | – | – | COc1ccc2nc(NC(=O)Nc3ccc(O)c(C(F)(F)F)c3)sc2c1 | – | Non-Toxic | 5.3
3.66 | 6.47 | 6.60 | Dose-Dependent Effect | 35 | 22 | 1431047 | 13.5 | 99.9 | 0.011 | 35 | 0.206 | CC(=O)Nc1ccc2nc(NC(=O)Nc3ccc(O)c(Cl)c3)sc2c1 | Non-Toxic | Non-Toxic | 24.3
